Screening data deposited in PubChem BioAssay by SRMLSC.
Only a selection was taken, and hits are over-represented in it overall.
HUVEC inhibit – inhibitors of HUVEC proliferation, primary screen, cell-based, 384-well | AID 648, 2007 | viability, % at 10 µM (by protocol) | 86,000 tested, 1.1% active | CellTiter-Glo luminescence, 72 h; stronger effect = lower value;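 active means viability at or below 30%; inactive means viability above 30%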;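 further: 100% = median luminescence of DMSO-only cell control wells on each plate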
HCT116 bCat-KO – primary screen for growth suppressors in beta-catenin knockout HCT116 cells (colon tumor, human) | AID 818, 2007 | HCT116 beta-catenin knockout viability, CellTiter-Glo, 60 h; stronger effect = lower value | 140,000 tested, 1.5% active | viability, % at 10 µM;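 active means viability at or under a set limit, the compound median less 4 SD, cut at about 6% in these data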;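 further: 0% = Hyamine 1622 control at 20 µM and 100% = untreated cell control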
H69AR inhibit – proliferation blockers of H69AR lung cancer cells, primary screen, cell-based, human, 86K library; 85,000 tested, 6% active; viability, % at 10 µM; H69AR lung tumor viability, ATP luminescence, 72 h; stronger effect = lower value;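 active means viability at or below 40%; inactive means viability above 40%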;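 further: multidrug resistant small cell line overexpressing MRP-1 efflux transporter; 100% = mean luminescence of untreated control wells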
Lung fibro prol – antiproliferative effect on LL 47 fibroblasts – human, LL 47 cells, CellTiter-Glo luminescence, primary screen; LL 47 human lung fibroblast viability, ATP luminescence; stronger effect = lower value; 85,000 tested, 1.1% active; viability, % at 10 µM;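 active means viability at or below 50% in the single dose screen; inactive means viability above 50%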;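 further: compound exposure lasted 72 h before the ATP readout; 100% = median luminescence of untreated cell-only wells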
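Test system: LL 47 human lung fibroblasts / Quantity: 1,150 cells in each well / Medium: IMEM growth medium with 15% fetal bovine serum / Incubation: 72 h compound exposure at 37 °C after overnight plating / Detection: CellTiter-Glo luminescence measuring cellular ATP / Read-out: % viability versus median cells-only luminescence / Benchmarks: cell-only wells, no compound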
PTEN del growth – growth suppression of PTEN-null HCT116, primary screen, cell-based, CellTiter-Glo. HCT116 PTEN-null viability, 60 h; stronger effect = lower value. viability, % at 10 µM. 140,000 tested, 1.2% active. AID 827, 2007;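 active means viability at or below a set limit, 4 SD under the median of all tested compounds, cut at about 3.7% in these data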;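 further: PTEN knockout HCT116 line with beta catenin targeted HCT116 as companion control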
* marks the source's active call; other numbers are inactive results; · = no result given.

SMILES	HUVEC inhibit	HCT116 bCat-KO	H69AR inhibit	Lung fibro prol	PTEN del growth
COC(=O)/C(=C1/Oc2ccc(C)cc2S1)C(F)(F)F	·	96	·	·	104
O=C(Nc1nc(-c2ccccn2)cs1)C1COc2ccccc2O1 (stereo not drawn)	32	7	45	44*	12
COc1ccc(NC(=O)COC(=O)c2cc(SC)ccc2Cl)c(OC)c1	·	103	·	·	97
CCC(C)NC(=O)CSc1nc2ccc(N3CCOCC3)cc2c(=O)n1CCc1ccccc1 (stereo not drawn)	83	81	38*	97	93
O=C(COC(=O)/C=C/c1cccs1)Nc1ccc2ccccc2c1	·	96	·	·	102
NCCc1ccc(O)c(O)c1	·	5.8*	·	·	22
C=CCc1ccccc1OCC(O)CN1CCN(CCN2C(=O)c3cccc4cccc(c34)C2=O)CC1 (stereo not drawn)	·	2.4*	·	·	3.7*
Cc1ccc(-n2nc(C)c3c(C)c(CCC(=O)NC(C)c4ccccc4)c(C)nc32)cc1 (stereo not drawn)	59	42	15*	73	54
CC1(C)CC(=O)C(N=Nc2cc(Cl)c(Cl)c(Cl)c2)=C(O)C1	·	97	·	·	93
C=CCn1c(SCC(=O)NC(=O)NCc2ccco2)nc2sc(C)c(C)c2c1=O	57	104	11*	52	104
COc1ccccc1N1CCN(C(=O)c2c(-c3ccccc3Cl)noc2C)CC1	82	64	19*	95	50
C=CCNC(=O)C(=O)N/N=C/c1ccco1	·	83	·	·	94
COC(=O)/C(=N/Nc1ccccc1C)Sc1nnc(C(O)c2ccccc2)n1-c1ccccc1 (stereo not drawn)	·	99	·	·	100
CCOC(=O)N1CCC(NC(=O)CNS(=O)(=O)c2ccc(Br)s2)CC1	74	86	23*	90	81
O=C(CN1CCCC1=O)NC1C2CC3CC(C2)CC1C3 (stereo not drawn)	·	88	·	·	92
Cc1cc(C)nc(NC(=O)c2ccc([N+](=O)[O-])o2)n1	·	4.2*	·	·	4
O=C(Nc1ccccc1C(F)(F)F)N1CCN(C(c2ccccc2)c2ccccc2)CC1	69	89	31*	86	85
CCOc1c(OC)cccc1C1CC(=O)Nc2cc(OC)c(OC)cc21 (stereo not drawn)	·	84	·	·	82
Cc1cc(Cl)ccc1OC(C)C(=O)Nc1ccc([N+](=O)[O-])cn1 (stereo not drawn)	·	81	·	·	74
Cc1ccc2[nH]cc(C(=O)CN3CCN(C)CC3)c2c1	103	80	84	105	98
CCOC(=O)COc1ccccc1/C=N/O	·	95	·	·	93
CCN1CCN(C(=S)Nc2cccc([N+](=O)[O-])c2)CC1	·	90	·	·	88
COc1cc(C2Nc3cccc4cccc(c34)N2)ccc1OC(C)=O	75	89	·	108	94
COc1cc2c3nnc(-c4ccc(F)cc4)c-3cn(Cc3ccccc3)c2cc1OC	1.8*	1.1*	1.5*	2.7*	1.6*
O=C(Nc1ccccc1-c1nc2ccccc2[nH]1)c1sc2ccccc2c1Cl	·	4.0*	·	·	1.9*
SMILES	HUVEC inhibit	HCT116 bCat-KO	H69AR inhibit	Lung fibro prol	PTEN del growth
O=C1C(Cl)=C(Nc2ccccc2O)C(=O)N1c1ccccc1	91	83	39*	104	78
N#C/C(=C\c1cn(CCOc2ccccc2)c2ccccc12)C(=O)NCc1cccs1	·	77	·	·	86
O=C(CO/N=C\c1ccccc1)Nc1ccccc1C(=O)N1CCOCC1	·	92	·	·	95
O=C(COc1ccc(-c2nnco2)cc1)N1CCN(S(=O)(=O)c2ccc3ccccc3c2)CC1	101	79	36*	88	78
COc1ccccc1CN(Cc1nc2ccccc2c(=O)[nH]1)C(=O)Nc1ccccc1C	80	77	100	97	57
CCc1ccc(N2C(=O)C(Cl)=C(N3CCOCC3)C2=O)cc1	·	94	·	·	89
CCn1c(SCC(=O)NC2CCCCC2)nc2c(c1=O)SC(C)C2 (stereo not drawn)	90	100	39*	94	91
CC1CCc2c(sc3ncn4c(SCC(=O)NCc5ccco5)nnc4c23)C1 (stereo not drawn)	88	62	10*	102	72
